Measured values from different studies.
Protocols differ between the studies behind these lines.

O=S(=O)(c1ccc(-c2ccc3ncnc(Nc4ccc(OCc5ccccc5)c(Cl)c4)c3c2)cc1)N1CCOCC1  inhibition (Trypanosoma cruzi; parasite growth, absorbance; NIH3T3, TULAHUEN; 10 µM, intracellular, amastigote): 9%
O=C1c2ccccc2C(c2ccccc2)C(=O)N1OCc1ccccc1 (stereo not shown)  inhibition (Human betaherpesvirus 5; viral replication, inhibitor; 10 µM, 7 days): 12%
Nc1ncnc2c([C@@H]3N[C@H](CO)[C@@H](O)[C@H]3O)c[nH]c12  inhibition (human respiratory syncytial virus; viral replication, inhibitor; MA104; 0.9 µM): 0%
O=c1[nH]c2c(-c3ccccc3)csc2c(=O)n1O  inhibition (Human betaherpesvirus 5; viral replication, inhibitor; 10 µM, 7 days): 5.3%
Cc1ccc(CNC(=O)c2nc(-c3ccccc3)c3cccnc3c2O)cc1  EC50 (Human betaherpesvirus 5; viral replication, inhibitor; HFF): 31 µM
Cc1sc2[nH]c(=O)n(O)c(=O)c2c1C  inhibition (Human betaherpesvirus 5; viral replication, inhibitor; 10 µM, 7 days): -5.1%
Cc1ccc(CNC(=O)c2nc(Cl)c3cccnc3c2O)cc1  EC50 (Human betaherpesvirus 5; viral replication, inhibitor; HFF): 21 µM
O=C(Cn1ccnc1[N+](=O)[O-])NCc1ccccc1  IC50 (Trypanosoma cruzi; parasite growth; rat Myoblast, TULAHUEN; intracellular, amastigote): 0.352 µg/mL
COc1cccc(-c2nc(C(=O)NCc3ccc(C)cc3)c(O)c3ncccc23)c1  EC50 (Human betaherpesvirus 5; viral replication, inhibitor; HFF): 24 µM
Nc1ccn(C[C@@H](CO)OCP(=O)(O)O)c(=O)n1  IC50 (Human betaherpesvirus 5; viral replication): 0.28 µM
